Activity calls are given as the source filed them. No cut-off for these calls is given here. Where a SMILES comes first, the peptide text is derived from it. [ ]: non-standard residue; d: D form. The star is where a group is joined. Nva = CCC[C@H](N)C(=O)O; Cbz = O=C(OCc1ccccc1)*
What was measured:
[1] = biological target: T1, Transitional endoplasmic reticulum ATPase (Homo sapiens, UniProt P55072); assay: Inhibition of His-tagged p97 (unknown origin) in presence of ATP and PNP by UV-transparent microplate assay; conditions: read-out: Ki(app)
Target sequence in this assay (P55072 whole entry): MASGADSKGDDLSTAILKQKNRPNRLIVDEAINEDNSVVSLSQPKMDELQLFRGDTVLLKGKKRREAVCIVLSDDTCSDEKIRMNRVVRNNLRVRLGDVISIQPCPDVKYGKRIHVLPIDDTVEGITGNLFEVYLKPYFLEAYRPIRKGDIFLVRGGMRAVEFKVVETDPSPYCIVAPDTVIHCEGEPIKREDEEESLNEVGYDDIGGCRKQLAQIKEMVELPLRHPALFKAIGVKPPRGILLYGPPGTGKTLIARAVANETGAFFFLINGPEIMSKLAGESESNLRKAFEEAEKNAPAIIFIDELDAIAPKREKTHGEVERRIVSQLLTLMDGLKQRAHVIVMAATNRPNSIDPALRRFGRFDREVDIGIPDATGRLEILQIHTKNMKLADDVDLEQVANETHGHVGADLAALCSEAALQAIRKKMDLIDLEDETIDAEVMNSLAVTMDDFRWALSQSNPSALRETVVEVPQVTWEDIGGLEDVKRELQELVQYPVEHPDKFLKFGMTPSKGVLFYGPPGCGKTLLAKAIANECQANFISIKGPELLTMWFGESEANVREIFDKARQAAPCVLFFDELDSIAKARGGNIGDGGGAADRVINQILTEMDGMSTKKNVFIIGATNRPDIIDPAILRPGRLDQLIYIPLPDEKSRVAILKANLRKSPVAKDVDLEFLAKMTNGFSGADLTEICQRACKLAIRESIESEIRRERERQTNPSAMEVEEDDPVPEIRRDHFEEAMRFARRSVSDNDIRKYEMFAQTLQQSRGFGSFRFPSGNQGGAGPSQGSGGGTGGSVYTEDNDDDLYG

MIA PaCa-2 = assay: Antiproliferative activity against human MIAPaCa2 cells; format: functional, cell-based
Proteasome [2] = assay: Irreversible inhibition of proteasome in human HEK293T cells based Ubv-GFP cells assessed as increase Ub-v-GFP accumulation at 20 uM after 4 hrs by Western blot analysis
Procedure, shortened: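 Ub-v-GFP reporter cells (HEK293T-based, stably expressing this short-lived proteasome substrate) seeded at 3 × 10⁵ per well on poly-D-lysine, grown overnight, then exposed to MG132 for 4 h at 37 °C. Whole-cell extracts in Laemmli buffer were run on SDS-PAGE and immunoblotted for Ub-v-GFP, with anti-p97 as loading control.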

Proteasome [3] = assay: Irreversible inhibition of proteasome in human HEK293T cells based Ubv-GFP cells assessed as increase Ub-v-GFP accumulation at 20 uM incubated for 1 hr followed by culturing in drug-free medium for additional 3 hrs by Western blot analysis
Proteasome [4] = assay: Inhibition of proteasome in human HEK293T cells based Ubv-GFP cells assessed as increase Ub-v-GFP accumulation at 20 uM after 4 hrs by Western blot analysis
Proteasome [5] = assay: Inhibition of proteasome in human HEK293T cells stably expressing YFP delSS TCRalpha assessed as reduction in deltaSS TCRalpha-YFP degradation at 10 uM MG132 incubated overnight by Western blot analysis
Proteasome [6] = assay: Irreversible inhibition of proteasome in human A373 cells co-expressing US11 and HA-tagged MCH class 1 heavy chain H2A assessed as MHC class 1 heavy chain degradation at 20 uM incubated for 1 hr followed by further incubation in drug-free medium in presence of cycloheximide by Western blot analysis
[7] = biological target: T1, Transitional endoplasmic reticulum ATPase; assay: Inhibition of p97 ATPase activity in human HEK293T cells based Ubv-GFP cells assessed as increase Ub-v-GFP accumulation at 2 uM after 4 hrs by Western blot analysis; format: cell-based
Procedure, shortened: (§1)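 Ub-v-GFP reporter cells (HEK293T-based, 3 × 10⁵) seeded on poly-D-lysine-coated wells and grown overnight. Inhibitor added at 2 μM and kept 4 h at 37 °C (scheme A), or removed after 1 h, cells washed once with PBS, then 3 h in drug-free medium (scheme B). Whole-cell Laemmli extracts immunoblotted for Ub-v-GFP, with anti-p97 as loading control.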
Target sequence in this assay (P55072 2-806 limits assumed): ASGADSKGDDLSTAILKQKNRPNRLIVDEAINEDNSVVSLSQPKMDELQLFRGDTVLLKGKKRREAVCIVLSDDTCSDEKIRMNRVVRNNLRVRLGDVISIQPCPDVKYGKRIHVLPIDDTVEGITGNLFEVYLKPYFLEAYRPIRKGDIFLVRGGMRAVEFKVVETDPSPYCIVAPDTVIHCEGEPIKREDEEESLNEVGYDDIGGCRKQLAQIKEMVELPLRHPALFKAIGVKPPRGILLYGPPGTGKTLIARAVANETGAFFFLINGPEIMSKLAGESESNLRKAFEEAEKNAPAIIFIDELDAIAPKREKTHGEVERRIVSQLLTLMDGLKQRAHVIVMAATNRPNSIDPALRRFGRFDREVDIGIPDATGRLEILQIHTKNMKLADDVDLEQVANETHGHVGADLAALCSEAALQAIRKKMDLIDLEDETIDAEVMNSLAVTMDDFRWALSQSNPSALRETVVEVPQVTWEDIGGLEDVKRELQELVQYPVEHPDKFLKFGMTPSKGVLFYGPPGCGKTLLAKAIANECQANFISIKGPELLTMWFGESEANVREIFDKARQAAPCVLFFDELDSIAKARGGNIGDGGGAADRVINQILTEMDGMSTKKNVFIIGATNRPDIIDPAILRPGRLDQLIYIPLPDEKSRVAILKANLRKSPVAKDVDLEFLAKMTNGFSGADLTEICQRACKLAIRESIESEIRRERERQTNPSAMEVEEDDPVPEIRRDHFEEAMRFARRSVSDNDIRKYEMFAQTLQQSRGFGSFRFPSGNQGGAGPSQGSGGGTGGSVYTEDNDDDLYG

[8] = GSH reactivity in PBS buffer assessed as half life at 1 uM after presence of GSH by LC-MS/MS analysis; format: physicochemical; conditions: PBS buffer with GSH
Procedure, shortened: (§2)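 Compound at 1 μM incubated at 37 °C with 5 mM GSH plus a stable internal standard in 0.1 M potassium phosphate, pH 7.4, 10% acetonitrile. Reaction started by GSH addition. GSH conjugate formation checked at the end of incubation.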

[9] = biological target: T1, Transitional endoplasmic reticulum ATPase; assay: Irreversible inhibition of p97 ATPase activity in human HEK293T cells based Ubv-GFP cells assessed as increase Ub-v-GFP accumulation at 2 uM incubated for 4 hrs by Western blot analysis; format: cell-based; procedure, shortened: as §1
Target sequence in this assay (P55072 2-806 limits assumed): as above

[10] = GSH reactivity in PBS buffer assessed as GSH adduct formation at 1 uM after presence of GSH by LC-MS/MS analysis; format: physicochemical; procedure, shortened: as §2
[11] = biological target: T1, Transitional endoplasmic reticulum ATPase; assay: Reversible inhibition of His-tagged p97 (unknown origin) using PNP as substrate assessed as activity recovered at 3200 nM after 2 hrs by dialysis relative to control; set-up: scale not given: the % may be the effect or the level left
Target sequence in this assay (P55072 2-806 limits assumed): as above

[12] = test system: Transitional endoplasmic reticulum ATPase (Homo sapiens), P55072 [UNDEFINED MUTATION]; assay: Reversible inhibition of His-tagged p97 C552A mutant (unknown origin) using PNP as substrate assessed as activity recovered at 3200 nM after 2 hrs by dialysis relative to control; set-up: scale not given: the % may be the effect or the level left
[13] = biological target: T1, Transitional endoplasmic reticulum ATPase; assay: Inhibition of p97 in human A373 cells co-expressing US11 and HA-tagged MCH class 1 heavy chain H2A assessed as MHC class 1 heavy chain accumulation at 2 uM after 1 hr by Western blot analysis; format: cell-based
Target sequence in this assay (P55072 2-806 limits assumed): as above

[14] = biological target: T1, Transitional endoplasmic reticulum ATPase; assay: Reversible inhibition of p97 in human A373 cells co-expressing US11 and HA-tagged MCH class 1 heavy chain H2A assessed as half life for MHC class 1 heavy chain degradation at 2 uM incubated for 1 hr followed by further incubation in drug-free medium in presence of cycloheximide by Western blot analysis; format: cell-based
Procedure, shortened: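 They were then moved to inhibitor-free medium containing cycloheximide (50 μg/mL) and sampled at set time points. Lysates were immunoblotted for heavy chain turnover.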
Target sequence in this assay (P55072 2-806 limits assumed): as above

Proteasome [15] = assay: Inhibition of proteasome in human HEK293T cells stably expressing YFP delSS TCRalpha assessed as reduction in deltaSS TCRalpha-YFP degradation at 2 uM MG132 incubated overnight by Western blot analysis
[16] = biological target: T1, Transitional endoplasmic reticulum ATPase; assay: Irreversible inhibition of His-tagged p97 (unknown origin) using PNP as substrate assessed as activity recovered at 780 nM after 2 hrs by dialysis relative to control; set-up: scale not given: the % may be the effect or the level left
Target sequence in this assay (P55072 2-806 limits assumed): as above

[17] = test system: Transitional endoplasmic reticulum ATPase (Homo sapiens), P55072 [UNDEFINED MUTATION]; assay: Irreversible inhibition of His-tagged p97 C552A mutant (unknown origin) using PNP as substrate assessed as activity recovered at 780 nM after 2 hrs by dialysis relative to control; set-up: scale not given: the % may be the effect or the level left
Homo sapiens = organism: Homo sapiens; assay: Irreversible inhibition of His-tagged p97 delta N mutant (unknown origin) using PNP as substrate assessed as activity recovered at 780 nM after 2 hrs by dialysis relative to control; set-up: scale not given: the % may be the effect or the level left
[18] = biological target: T1, Transitional endoplasmic reticulum ATPase; assay: Irreversible inhibition of p97 ATPase activity in human HEK293T cells based Ubv-GFP cells assessed as increase Ub-v-GFP accumulation at 2 uM incubated for 1 hr followed by culturing in drug-free medium for additional 3 hrs by Western blot analysis; format: cell-based; procedure, shortened: as §1
[19] = biological target: T1, Transitional endoplasmic reticulum ATPase; assay: Noncompetitive inhibition of p97 (unknown origin) using increasing concentration of ATP preincubated for 10 mins followed by ATP addition and measured after 2 hrs by UV-based two-step endpoint assay
[20] = biological target: T1, Transitional endoplasmic reticulum ATPase; assay: Irreversible inhibition of p97 in human A373 cells co-expressing US11 and HA-tagged MCH class 1 heavy chain H2A assessed as MHC class 1 heavy chain degradation at 2 uM incubated for 1 hr followed by further incubation in drug-free medium in presence of cycloheximide by Western blot analysis

Transitional endoplasmic reticulum ATPase (Homo sapiens), P55072 [UNDEFINED MUTATION], sequence (P55072 whole entry, looked up, stated change not applied): as the sequence (P55072 whole entry) above

Ki [1]	EC50 (MIA PaCa-2)	inhibition [7]	Structure (SMILES)	also measured
40.8 nM	608 nM	–	CCCNC(=O)c1cccc2c1cc(C)n2-c1nc2c(c(NCc3ccccc3)n1)CCCC2	–
–	–	–	CCC[C@@H](C=O)NC(=O)[C@H](CC(C)C)NC(=O)[C@H](CC(C)C)NC(=O)OCc1ccccc1 (Cbz-Leu-Leu-[Nva]-aldehyde)	inhibition (Proteasome [2]): Active; inhibition (Proteasome [3]): Active
–	–	–	CC(C)C[C@@H](C=O)NC(=O)[C@H](CC(C)C)NC(=O)[C@H](CC(C)C)NC(=O)OCc1ccccc1 (Cbz-Leu-Leu-Leu-aldehyde)	inhibition (Proteasome [4]): Active; inhibition (Proteasome [5]): Active; inhibition (Proteasome [6]): Active
26.9 nM	1570 nM	Active	CCCC#CC(=O)Nc1cccc2c1cc(C)n2-c1nc2c(c(NCc3ccccc3)n1)CCCC2	–
43 nM	463 nM	Active	CCC#CC(=O)Nc1cccc2c1cc(C)n2-c1nc2c(c(NCc3ccccc3)n1)CCCC2	–
28.6 nM	128 nM	Active	Cc1cc2c(C(N)=O)cccc2n1-c1nc2c(c(NCc3ccccc3)n1)CCCC2	–
32.3 nM	600 nM	–	CC#CC(=O)Nc1cccc2c1cc(C)n2-c1nc2c(c(NCc3ccccc3)n1)COCC2	–
42.4 nM	524 nM	Active	CC#CCNC(=O)c1cccc2c1cc(C)n2-c1nc2c(c(NCc3ccccc3)n1)COCC2	half-life at 1 µM [8]: > 24 h; inhibition [9]: Active; Activity [10]: Not Active
18.6 nM	1080 nM	Active	C#CCNC(=O)c1cccc2c1cc(C)n2-c1nc2c(c(NCc3ccccc3)n1)COCC2	inhibition [9]: Active
28.1 nM	468 nM	Active	Cc1cc2c(C(=O)NCC#N)cccc2n1-c1nc2c(c(NCc3ccccc3)n1)CCCC2	–
–	–	–	COc1cccc2c(NCc3ccccc3)nc(-n3c(N)nc4ccccc43)nc12	Activity [11]: 82%; Activity [12]: 100%
–	–	–	Cc1cc(OCc2nnc(SC3CCCC3)n2-c2cccnc2)ccc1-c1ccc(S(C)(=O)=O)cc1	inhibition [13]: Active; T1/2 [14]: < 1 h; inhibition (Proteasome [15]): inactive
20.8 nM	1010 nM	Active	CCC(=O)Nc1cccc2c1cc(C)n2-c1nc2c(c(NCc3ccccc3)n1)CCCC2	–
24.1 nM	517 nM	Active	Cc1cc2c(C(=O)NCCC#N)cccc2n1-c1nc2c(c(NCc3ccccc3)n1)CCCC2	–
37.3 nM	723 nM	Active	CC#CCNC(=O)c1cccc2c1cc(C)n2-c1nc2c(c(NCc3ccccc3)n1)CCCC2	half-life at 1 µM [8]: > 24 h; inhibition [9]: Active; Activity [10]: Not Active
32.8 nM	78.7 nM	–	C#CC(=O)Nc1cccc2c1cc(C)n2-c1nc2c(c(NCc3ccccc3)n1)COCC2	–
24.5 nM	1410 nM	Active	C#CCCNC(=O)c1cccc2c1cc(C)n2-c1nc2c(c(NCc3ccccc3)n1)CCCC2	–
33.2 nM	436 nM	Active	CC#CC(=O)Nc1cccc2c1cc(C)n2-c1nc2c(c(NCc3ccccc3)n1)CCCC2	Activity [16]: 3%; Activity [17]: 6%; Activity (Homo sapiens): 0%; inhibition [18]: Active; inhibition [9]: Active; inhibition [13]: Active; inhibition [19]: Active; inhibition (Proteasome [15]): inactive; inhibition [20]: Active
26.6 nM	880 nM	–	C=CC(=O)Nc1cccc2c1cc(C)n2-c1nc2c(c(NCc3ccccc3)n1)COCC2	–
37.9 nM	131 nM	–	C#CC(=O)Nc1cccc2c1cc(C)n2-c1nc2c(c(NCc3ccccc3)n1)CCCC2	–
30.6 nM	470 nM	Active	C#CCNC(=O)c1cccc2c1cc(C)n2-c1nc2c(c(NCc3ccccc3)n1)CCCC2	inhibition [9]: Active

From ChEMBL document CHEMBL4400565, “Discovery of Irreversible p97 Inhibitors” (J Med Chem, 2019)
